Tests used:
[1] = melting temperature; fluorescence melt of hairpins on a sequencing array, two-state fit, raised by 9.35 °C to match UV melts; conditions: sodium 0.088 M
In short: (§1)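 In 50 mM Na-HEPES pH 8.0 containing 25 mM NaCl, hairpins from the library on a sequenced MiSeq flow cell were imaged for Cy3 fluorescence at 2.5 °C steps up to 60 °C, with Cy3 and quencher oligos annealed. After normalisation to pre-quench Cy3 and to control constructs, two-state fits with bootstrapping gave melting temperature and folding enthalpy. Four replicates were combined by inverse-variance weighting, and fitted temperatures were shifted up by 9.35 °C to match UV melts.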

[2] = folding enthalpy; higher = less favourable; fluorescence melt of hairpins on a sequencing array, two-state fit; conditions: sodium 0.088 M
In short: as §1

GATCGATCAGTCGATC ((((((....))))))
Tm [1]: 51.1 °C
folding enthalpy [2]: -43.1 kcal/mol

GATCGATCCCTCGATC ((((((....))))))
Tm [1]: 52.8 °C
folding enthalpy [2]: -44.1 kcal/mol

GATCGATCGATCGATC ((((((....))))))
Tm [1]: 57.1 °C
folding enthalpy [2]: -57.6 kcal/mol

GATCGATCTATCGATC ((((((....))))))
Tm [1]: 56.3 °C
folding enthalpy [2]: -42.5 kcal/mol

GATCGATGAATCGATC ((((((....))))))
Tm [1]: 55.1 °C
folding enthalpy [2]: -41.1 kcal/mol

GATCGATGCATCGATC ((((((....))))))
Tm [1]: 59.7 °C
folding enthalpy [2]: -46.9 kcal/mol

GATCGATGCCTCGATC ((((((....))))))
Tm [1]: 52.5 °C
folding enthalpy [2]: -38.1 kcal/mol

GATCGATGGATCGATC ((((((....))))))
Tm [1]: 54.5 °C
folding enthalpy [2]: -36.5 kcal/mol

GATCGATGGCTCGATC ((((((....))))))
Tm [1]: 50.2 °C
folding enthalpy [2]: -34 kcal/mol

GATCGATGTCTCGATC ((((((....))))))
Tm [1]: 51.5 °C
folding enthalpy [2]: -39 kcal/mol

GATCGATGTTTCGATC ((((((....))))))
Tm [1]: 53.5 °C
folding enthalpy [2]: -43 kcal/mol

GATCGATTCGTCGATC ((((((....))))))
Tm [1]: 55.1 °C
folding enthalpy [2]: -41.5 kcal/mol

GATCGATTGTTCGATC ((((((....))))))
Tm [1]: 53.1 °C
folding enthalpy [2]: -37.4 kcal/mol

GATCGATTTGTCGATC ((((((....))))))
Tm [1]: 55.5 °C
folding enthalpy [2]: -41.5 kcal/mol

GATCGATTTTCGATC ((((((...))))))
Tm [1]: 54.4 °C
folding enthalpy [2]: -35.2 kcal/mol

GATCGCAAATGCGATC ((((((....))))))
Tm [1]: 68 °C
folding enthalpy [2]: -40.5 kcal/mol

GATCGCAAGCGCGATC ((((((....))))))
Tm [1]: 67.8 °C
folding enthalpy [2]: -31 kcal/mol

GATCGCAAGGGCGATC ((((((....))))))
Tm [1]: 68 °C
folding enthalpy [2]: -29.3 kcal/mol

GATCGCACAGGCGATC ((((((....))))))
Tm [1]: 68.1 °C
folding enthalpy [2]: -33 kcal/mol

GATCGCACCGCGATC ((((((...))))))
Tm [1]: 69 °C
folding enthalpy [2]: -34 kcal/mol

GATCGCACTGCGATC ((((((...))))))
Tm [1]: 68.3 °C
folding enthalpy [2]: -35 kcal/mol

GATCGCAGAAGCGATC ((((((....))))))
Tm [1]: 66.9 °C
folding enthalpy [2]: -30.8 kcal/mol

GATCGCATAGGCGATC ((((((....))))))
Tm [1]: 68.2 °C
folding enthalpy [2]: -32 kcal/mol

GATCGCATGAGCGATC ((((((....))))))
Tm [1]: 69.3 °C
folding enthalpy [2]: -27.4 kcal/mol

GATCGCCCGTGCGATC ((((((....))))))
Tm [1]: 64 °C
folding enthalpy [2]: -33.7 kcal/mol

GATCGCCGATGCGATC ((((((....))))))
Tm [1]: 66.6 °C
folding enthalpy [2]: -32 kcal/mol

GATCGCCGGTGCGATC ((((((....))))))
Tm [1]: 66 °C
folding enthalpy [2]: -35.1 kcal/mol

GATCGCCGTCGCGATC ((((((....))))))
Tm [1]: 66.6 °C
folding enthalpy [2]: -36.5 kcal/mol

GATCGCCTACGCGATC ((((((....))))))
Tm [1]: 67.4 °C
folding enthalpy [2]: -39.5 kcal/mol

GATCGCCTGCGCGATC ((((((....))))))
Tm [1]: 67.2 °C
folding enthalpy [2]: -32 kcal/mol

GATCGCGAAAGCGATATC ((((((....)))..)))
Tm [1]: 59.2 °C
folding enthalpy [2]: -11.8 kcal/mol

GATCGCGAGTGCGATC ((((((....))))))
Tm [1]: 66.3 °C
folding enthalpy [2]: -33.8 kcal/mol

GATCGCGATGGCGATC ((((((....))))))
Tm [1]: 68.8 °C
folding enthalpy [2]: -37.7 kcal/mol

GATCGCGCTGGCGATC ((((((....))))))
Tm [1]: 68.9 °C
folding enthalpy [2]: -32.5 kcal/mol

GATCGCGGAAACGTGATC ((((.((....)).))))
Tm [1]: 57.5 °C
folding enthalpy [2]: -38.6 kcal/mol

GATCGCGGGGCGATC ((((((...))))))
Tm [1]: 68 °C
folding enthalpy [2]: -29.8 kcal/mol

GATCGCGGGTGCGATC ((((((....))))))
Tm [1]: 68.4 °C
folding enthalpy [2]: -34.5 kcal/mol

GATCGCGGTTGCGATC ((((((....))))))
Tm [1]: 68.9 °C
folding enthalpy [2]: -25.1 kcal/mol

GATCGCTAACGCGATC ((((((....))))))
Tm [1]: 66.5 °C
folding enthalpy [2]: -35.7 kcal/mol

GATCGCTAAGGCGATC ((((((....))))))
Tm [1]: 67.8 °C
folding enthalpy [2]: -39.2 kcal/mol

GATCGCTAGGGCGATC ((((((....))))))
Tm [1]: 68.2 °C
folding enthalpy [2]: -34.8 kcal/mol

GATCGCTCAAGCGATC ((((((....))))))
Tm [1]: 68 °C
folding enthalpy [2]: -43.6 kcal/mol

GATCGGAAACCGATC ((((((...))))))
Tm [1]: 56 °C
folding enthalpy [2]: -38 kcal/mol

GATCGGAAAGCCGATC ((((((....))))))
Tm [1]: 51.3 °C
folding enthalpy [2]: -35.4 kcal/mol

GATCGGAAGCCCGATC ((((((....))))))
Tm [1]: 54.1 °C
folding enthalpy [2]: -36.5 kcal/mol

GATCGGAAGTCCGATC ((((((....))))))
Tm [1]: 55.2 °C
folding enthalpy [2]: -38.9 kcal/mol

GATCGGACACCCGATC ((((((....))))))
Tm [1]: 54.7 °C
folding enthalpy [2]: -41.5 kcal/mol

GATCGGACATCCGATC ((((((....))))))
Tm [1]: 55.3 °C
folding enthalpy [2]: -38.7 kcal/mol

GATCGGACCTCCGATC ((((((....))))))
Tm [1]: 56.6 °C
folding enthalpy [2]: -40.7 kcal/mol

GATCGGACGACCGATC ((((((....))))))
Tm [1]: 57.3 °C
folding enthalpy [2]: -35.1 kcal/mol

GATCGGACGCCCGATC ((((((....))))))
Tm [1]: 57.3 °C
folding enthalpy [2]: -38 kcal/mol

GATCGGACTACCGATC ((((((....))))))
Tm [1]: 55.6 °C
folding enthalpy [2]: -36.6 kcal/mol

GATCGGACTTCCGATC ((((((....))))))
Tm [1]: 57.2 °C
folding enthalpy [2]: -42.3 kcal/mol

GATCGGAGAACCGATC ((((((....))))))
Tm [1]: 52.6 °C
folding enthalpy [2]: -33.8 kcal/mol

GATCGGAGCCCGATC ((((((...))))))
Tm [1]: 53.4 °C
folding enthalpy [2]: -31.2 kcal/mol

GATCGGAGGCCGATC ((((((...))))))
Tm [1]: 55.8 °C
folding enthalpy [2]: -40.3 kcal/mol

GATCGGAGGTCCGATC ((((((....))))))
Tm [1]: 57.6 °C
folding enthalpy [2]: -31.5 kcal/mol

GATCGGATAACCGATC ((((((....))))))
Tm [1]: 56.2 °C
folding enthalpy [2]: -35.1 kcal/mol

GATCGGATCCCCGATC ((((((....))))))
Tm [1]: 54 °C
folding enthalpy [2]: -41.4 kcal/mol

GATCGGATCCCGATC ((((((...))))))
Tm [1]: 56 °C
folding enthalpy [2]: -38 kcal/mol

GATCGGATCTCCGATC ((((((....))))))
Tm [1]: 56.7 °C
folding enthalpy [2]: -40.4 kcal/mol

GATCGGATGTCCGATC ((((((....))))))
Tm [1]: 56.8 °C
folding enthalpy [2]: -38.2 kcal/mol

GATCGGCAATCCGATC ((((((....))))))
Tm [1]: 55 °C
folding enthalpy [2]: -44.7 kcal/mol

GATCGGCACTCCGATC ((((((....))))))
Tm [1]: 57.1 °C
folding enthalpy [2]: -40.5 kcal/mol

GATCGGCAGCCCGATC ((((((....))))))
Tm [1]: 54.9 °C
folding enthalpy [2]: -36.1 kcal/mol

GATCGGCATACCGATC ((((((....))))))
Tm [1]: 56.9 °C
folding enthalpy [2]: -40.5 kcal/mol

GATCGGCATCCCGATC ((((((....))))))
Tm [1]: 54.1 °C
folding enthalpy [2]: -40.9 kcal/mol

GATCGGCCATCCGATC ((((((....))))))
Tm [1]: 55.5 °C
folding enthalpy [2]: -40.4 kcal/mol

GATCGGCCGAAAGGCATC (((..(((....))))))
Tm [1]: 26.9 °C
folding enthalpy [2]: -6.97 kcal/mol

GATCGGCCGACCGATC ((((((....))))))
Tm [1]: 57.9 °C
folding enthalpy [2]: -34.6 kcal/mol

GATCGGCCGTCCGATC ((((((....))))))
Tm [1]: 58.3 °C
folding enthalpy [2]: -39.7 kcal/mol

GATCGGCCTCCGATC ((((((...))))))
Tm [1]: 59.4 °C
folding enthalpy [2]: -34.3 kcal/mol

GATCGGCGATCCGATC ((((((....))))))
Tm [1]: 55 °C
folding enthalpy [2]: -35.3 kcal/mol

GATCGGCGCCCGATC ((((((...))))))
Tm [1]: 56.8 °C
folding enthalpy [2]: -36.4 kcal/mol

GATCGGCGCTCCGATC ((((((....))))))
Tm [1]: 56.9 °C
folding enthalpy [2]: -37.8 kcal/mol

GATCGGCGTCCGATC ((((((...))))))
Tm [1]: 56.4 °C
folding enthalpy [2]: -40.5 kcal/mol

GATCGGCTAACCGATC ((((((....))))))
Tm [1]: 56.5 °C
folding enthalpy [2]: -42.2 kcal/mol

GATCGGCTCCCGATC ((((((...))))))
Tm [1]: 57.8 °C
folding enthalpy [2]: -38.4 kcal/mol

GATCGGCTGCCGATC ((((((...))))))
Tm [1]: 57.2 °C
folding enthalpy [2]: -55.3 kcal/mol

GATCGGGAACCGATC ((((((...))))))
Tm [1]: 68.4 °C
folding enthalpy [2]: -36 kcal/mol

GATCGGGAAGCCGATC ((((((....))))))
Tm [1]: 59.6 °C
folding enthalpy [2]: -37.9 kcal/mol

GATCGGGAATCCGATC ((((((....))))))
Tm [1]: 64.8 °C
folding enthalpy [2]: -38.6 kcal/mol

GATCGGGAGCCCGATC ((((((....))))))
Tm [1]: 55.5 °C
folding enthalpy [2]: -36.5 kcal/mol

GATCGGGATACCGATC ((((((....))))))
Tm [1]: 65.7 °C
folding enthalpy [2]: -45.8 kcal/mol

GATCGGGATCCCGATC ((((((....))))))
Tm [1]: 59.5 °C
folding enthalpy [2]: -50.5 kcal/mol

GATCGGGCCCCCGATC ((((((....))))))
Tm [1]: 59.6 °C
folding enthalpy [2]: -43.2 kcal/mol

GATCGGGCCCCGATC ((((((...))))))
Tm [1]: 57.5 °C
folding enthalpy [2]: -44.1 kcal/mol

GATCGGGCGAAAGCCATC (((..(((....))))))
Tm [1]: 22.6 °C
folding enthalpy [2]: -10.2 kcal/mol

GATCGGGCTCCCGATC ((((((....))))))
Tm [1]: 58.5 °C
folding enthalpy [2]: -40.6 kcal/mol

GATCGGGGAAACTCGGTC ((.((.(....).)).))
Tm [1]: 38 °C
folding enthalpy [2]: -28.3 kcal/mol

GATCGGGGACCCGATC ((((((....))))))
Tm [1]: 63 °C
folding enthalpy [2]: -45.9 kcal/mol

GATCGGGGAGCCGATC ((((((....))))))
Tm [1]: 59.5 °C
folding enthalpy [2]: -35.1 kcal/mol

GATCGGGGGCCCGATC ((((((....))))))
Tm [1]: 59.7 °C
folding enthalpy [2]: -40.1 kcal/mol

GATCGGGGTGCCGATC ((((((....))))))
Tm [1]: 59.3 °C
folding enthalpy [2]: -52.3 kcal/mol

GATCGGGTAACCGATC ((((((....))))))
Tm [1]: 68.1 °C
folding enthalpy [2]: -36.6 kcal/mol

GATCGGGTAGCCGATC ((((((....))))))
Tm [1]: 62 °C
folding enthalpy [2]: -41.9 kcal/mol

Reference: the array DNA melting data of Ke et al. (doi:10.1101/2024.01.08.574731)
